The source of these data is PubChem BioAssay AID1217 (Sanford-Burnham Center for Chemical Genomics, 2008).

Screen size: about 190,000 compounds; about 1,300 (0.68%) were called active. For the sample, actives were picked, then their nearest neighbours and some compounds at random. A number with no mark means an inactive call.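 The calls were made as follows: active = primary screen inhibition at 20 µM above a set limit (cut at about 50% in these data); inactive = the rest.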

The test system of this assay is diaphorase (Clostridium kluyveri). As to the kind of experiment: diaphorase inhibitors and chemical oxidizers, primary screen, counter-screen for diaphorase-coupled primary assays, biochemical, uHTS, resorufin fluorescence (AID 1217).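 Also: plate controls were DMSO with full reaction for no effect and wells lacking NADH for full effect.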 To be noted: diaphorase resazurin-to-resorufin fluorescence, NADH, 16 min; at 20 µM; stronger effect = higher value; bacterial (C. kluyveri) enzyme, not human. An outline of the steps: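 controls = No-NADH positive control and DMSO neutral control | system = Clostridium kluyveri diaphorase enzyme | timing = reaction incubation of 16 min at room temperature | signal = resorufin fluorescence 544/590 nm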
On the technique in general: The purpose of a counterscreen is to sort out artefacts and off-target activity.
For orientation: inhibition means the drop in the measured response relative to a control, in per cent. With `CN(C)NC(=O)C(NC(=O)c1ccc(N)cc1)C12CC3CC(CC(C3)C1)C2` (stereo unspecified), the inhibition was 4.7%. The same measure for `CCOc1cc(/C=N/NC(=O)c2ccc(CSc3nncn3C)cc2)ccc1OCC(=O)N1CCOCC1`: -14%.

Regarding `COc1cccc(CN(C)CC(=O)Nc2ccccc2C(=O)Nc2ccccc2)c1`, the inhibition was 26.6%. For `COc1ccc(NC(=S)NCCN2CCC(C)CC2)cc1` the value was -1.3%; for `COc1cc(N/C=C2\CC(=O)NC(C)=C2C#N)cc(OC)c1OC`, 51.1% (active).

For `Cc1nc(-c2ccc(Cl)cc2)sc1C(=O)CBr`, the inhibition was 52.6% (active). Regarding `Cc1ccc(O)c(NC(=S)NC(=O)COc2ccc(Br)cc2)c1`, the inhibition was 1.8%. Consider `O=C1CC(=O)Nc2cc(S(=O)(=O)N3CCN(c4cccc(C(F)(F)F)c4)CC3)ccc2N1`, for which the inhibition was 0.3%. The same measure for `COc1ccccc1Oc1ccc(S(=O)(=O)Nc2cccnc2)cc1`: 9.6%. The same measure for `Cn1c2ccccc2c(=O)c2c(O)cccc21`: -1%; for `CCOC(=O)C1=NOC(Cn2cc(C(C)=O)c(=O)[nH]c2=O)C1` (stereo unspecified): 2.6%. The same measure for `CC(=O)Nc1cccc(-c2nc3ccccc3s2)c1C`: 6.8%. Consider `COCCCNC(=O)Cn1c(=O)n(Cc2ccccc2Cl)c(=O)c2cc(OC)c(OC)cc21`, for which the inhibition was 9.4%. The same measure for `CN(Cc1cc2cc(F)ccc2[nH]1)Cc1nc(-c2cnccn2)no1`: 15.3%; for `COc1ccc(-c2csc(Nc3ccccn3)n2)cc1`: 10.1%.

For the compound `CCN(CC)CCN(C(=O)c1cccc([N+](=O)[O-])c1)c1nc2ccc(OC)cc2s1`, the inhibition was 9.6%. For `Cc1cc(C)cc(OCc2nnc(SCC(=O)Nc3ccccc3)o2)c1` the value was 8.2%; for `Cc1cccc(C2c3[nH]c4ccccc4c3CCN2C(=O)c2cc(-c3cccn3C)n[nH]2)n1` (stereo unspecified), 37%. The same measure for `Cc1ccc2[nH]c(=O)c(-c3nc4c(C)cccn4c3NCc3ccco3)cc2c1`: 51.5% (active). Turning to `O=C(N/N=C/c1ccc(O)c(O)c1)C1c2ccccc2Oc2ccccc21`, the inhibition is 37.6%. In the case of `c1ccc(C2=Nc3cccc4cccc(c34)N2)cc1`, the inhibition was 27%. The same measure for `O=C(Nc1cc(N2CCOCC2)ncn1)NC1(C(F)(F)F)Oc2ccc(Cl)cc2O1` (stereo unspecified): 62.6% (active); for `C(=C\c1ccccc1)/CSc1nnc(-c2cccnc2)n1Cc1ccco1`: 53.4% (active); for `CC(=O)n1cc([C@@H]2C=C(C(=O)N3CCN(Cc4ccc5c(c4)OCO5)CC3)O[C@H](OCc3ccc(CO)cc3)C2)c2ccccc21`: 53.6% (active). The same measure for `Cc1cccc(C(=O)NNC(=O)c2cccc([N+](=O)[O-])c2)c1`: 10.9%; for `COc1cc(CNCCN(C)C)ccc1OCc1c(F)cccc1Cl`: 3.9%. As to `CN(C)c1ccc(/C=N/Nc2cc(N3CCOCC3)nc(N3CCOCC3)n2)cc1`, the inhibition is 58% (active).

`CC(=O)Nc1ccc(OCC(=O)NCc2ccc(C)cc2)cc1`: the inhibition was 11.1%.

`CC(C)(C)NC(=O)COc1ccc(CNc2ccc3[nH]c(=O)[nH]c3c2)cc1`: the inhibition was 54.2% (active). For `O=C(N/N=C/c1ccc2c(c1)OCO2)C(=O)N1CCCC1` the value was -1.9%; for `Cc1cccc(N2CCC(NCc3c(C(=O)N4CCCCC4)nc4c(C)cccn34)CC2)c1`, -5.4%. On to `Cc1cccc(NC(=O)c2sc3nc4c(c(-c5ccco5)c3c2N)CCC4)c1`, for which the inhibition was 61.2% (active). For `CC(=O)Nc1ccc(S(=O)(=O)NC(C)C(=O)OCC(=O)NC2CCCC2)cc1` (stereo unspecified) the value was 6.2%; for `CCn1c(=O)cc(O)c2ccccc21`, 8.6%; for `Cc1ccc(-n2[nH]c(C)c(/C=N/NC(=O)c3cccc([N+](=O)[O-])c3)c2=O)cc1C`, 22%. In the case of `CC(C)(C)SCCNC(=O)c1cccc([N+](=O)[O-])c1`, the inhibition is 1.8%. For `O=C(COC(=O)c1cc([N+](=O)[O-])ccc1NCc1ccccc1)NC1CCCCC1` the value was 3%; for `COC(=O)c1ccc(CSc2nc3ccccc3c(=O)n2-c2cccc(OC)c2)o1`, 39.9%; for `CCN(CC)c1ccc2cc(C(N)=O)/c(=N\NC(=O)c3ccncc3)oc2c1`, 25%. The same measure for `OC(COc1ccc(CN2CCSCC2)cc1)CN1CCCCC1` (stereo unspecified): 6.8%. Consider `O=C(/C=C/c1ccc(F)cc1)NC(=S)NNC(=O)c1cccnc1`, for which the inhibition is 67.6% (active). For `Oc1c(CN2CCN(c3ccc(F)cc3)CC2)cc(Cl)c2cccnc12` the value was 14.9%; for `O=C(NCc1ccccn1)c1ccc2nc(-c3ccco3)c(-c3ccco3)nc2c1`, 51% (active). For `Cn1cnnc1SCc1nnc(-c2ccccc2Br)o1` the value was 4.8%; for `CC(=O)NC(Cc1ccccc1)C(=O)NC1CCN(c2ncccc2[N+](=O)[O-])CC1` (stereo unspecified), 15.7%. On to `O=C1OCC2=C1C(c1ccccc1)CC(=O)N2c1cccc(F)c1` (stereo unspecified), for which the inhibition was -4.2%. For `COc1cccc(OC)c1C(=O)NC(=S)Nc1ccc(N2CCOCC2)c(Cl)c1` the value was 27.9%; for `COc1ccc(N(C)S(=O)(=O)c2cccc3nsnc23)cc1`, 3.7%; for `Cc1ccc(/C=N\n2c(-c3ccccc3)n[nH]c2=S)s1`, 19.9%. The same measure for `Cc1cccc(OP(=O)(Nc2c(C)n(C)n(-c3ccccc3)c2=O)Oc2cccc(C)c2)c1`: 14.1%; for `COC(=O)/C=C\C(=O)Nc1cccc([N+](=O)[O-])c1`: -5.8%; for `Cc1nc(-c2ccccc2)sc1C(=O)/C=C/c1ccccc1`: 13.8%.

On to `O=C(CN1CCOCC1)Nc1c(-c2ccccc2)c2cc(Br)ccc2[nH]c1=O`, for which the inhibition is 12.8%.

For the compound `CC(C)(C)C1CCC(C(=O)Nc2cccnc2)CC1` (stereo unspecified), the inhibition is 6.1%. For `Cc1cccc(NC(=S)NCCc2ccc(F)cc2)c1C` the value was 1.1%. The same measure for `COc1ccc(-c2[nH]ncc2/C=N/NC(=O)c2cc(Br)ccc2O)c(OC)c1`: 8.8%; for `Cc1nn2c3ccccc3nc2n(C)c1=O`: 15.5%. For `Cc1cc(C)n(CC(=O)Nc2ccc([N+](=O)[O-])cc2)n1` the value was 19.4%; for `CC1=C/C(=N\S(=O)(=O)c2ccccc2)C(C(C)C)=CC1=O`, 21.7%.

With `Cc1nc2ccccc2n1CC(=O)N/N=C/c1cccnc1`, the inhibition is 8.6%. For `CC1=C/C(=N\OS(=O)(=O)c2ccccc2)C=CC1=O` the value was 71.4% (active).
